From paper PMC2841013 (Biochemistry, 2010)
“Also recorded” adds a separate entry of the source.

Assays:
FOS = assay: Coiled-coil array vs FOS; assay type: binding, human; details: BZLF1 probe 1280 nM
Method in brief: (§1)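 Leucine-zipper regions of human bZIPs and viral proteins were expressed in E. coli RP3098, purified denaturing via Ni-NTA then reverse-phase HPLC, and printed on aldehyde glass slides. The fluorescently labelled BZLF1 zipper was probed at 1280 nM in phosphate buffer with GdnHCl. Each measurement averaged 8 background-corrected spots and was reported as Sarray or arrayscore, −log(F/Fmax), with F as intensity minus the probe's median signal.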

CEBPA (C/EBPα) = details: cited from earlier work
JUN = assay: Coiled-coil array vs JUN; assay type: binding, human; details: BZLF1 probe 1280 nM
BZLF1 = assay: Coiled-coil array, BZLF1 self-association; assay type: binding, Epstein-Barr virus; details: BZLF1 leucine zipper; probe 1280 nM
CEBPA = assay: Coiled-coil array vs CEBPA; assay type: binding, human; details: BZLF1; leucine-zipper regions; probe 1280 nM
Method in brief: as §1

[1] = system: 33 representative human bZIPs; assay: Coiled-coil array, panel of human bZIPs; assay type: binding
MAFB on MARE DNA = assay: Gel-shift with MAFB on MARE DNA; assay type: binding, human; details: MAFB 4 nM, HBZLZ 4, 40, 400, or 4000 nM
MAFG on MARE DNA = assay: Gel-shift with MAFG on MARE DNA; assay type: binding, human; details: MAFG 4 nM, HBZLZ 4, 40, 400, or 4000 nM
Q9DGW5 = details: other: circular dichroism

BZLF1: bZIP protein encoded by Epstein-Barr virus (LLQHYREVAAAKSSENDRLRLLLKQM; fluorescently labeled when used as solution probe on the arrays (dye and site not stated); left off: His tag (from the vector pDEST17, modified versions, and the Ni-NTA purification), end not stated,)
interaction on array (FOS): not observed to interact on the arrays
interaction with CEBPA (CEBPA (C/EBPα)): interact with many viral and cellular proteins including the human bZIP CEBPA (C/EBPα)
interaction on array (JUN): not observed to interact on the arrays
self-association on array (BZLF1): observed to self-associate strongly
interaction on array (CEBPA): this pairing was not observed in our array experiments
interaction with human bZIPs on array ([1]; BZLF1 leucine zipper, probe concentration 1280 nM, average of 8 spots): not to interact with any human bZIP peptides; also recorded: display almost exclusive homo-association

BZLF1CT: BZLF1 construct with the C-terminal extension (LLQHYREVAAAKSSENDRLRLLLKQMCPSLDVDSIIPRTPDVLHEDLLNF; fluorescently labeled when used as solution probe on the arrays (dye and site not stated))
interaction with human bZIPs on array ([1]; construct with the C-terminal extension): did not interact strongly with any human proteins

HBZLZ: leucine-zipper-only version of HBZ (DGYTRQLEGEVESLEAERRKLLQEKEDLMGEVNYWQGRLEAMWLQ; fluorescently labeled when used as solution probe on the arrays (dye and site not stated); left off: His tag (from the vector pDEST17, modified versions, and the Ni-NTA purification), end not stated,)
amount of MAFB bound to DNA (MAFB on MARE DNA): The amount of MAF protein bound to DNA was decreased, though a higher concentration of HBZLZ was required. No additional complex was detected
amount of MAFG bound to DNA (MAFG on MARE DNA): The amount of MAF protein bound to DNA was decreased, though a higher concentration of HBZLZ was required. No additional complex was detected

B1: MEQ bZIP domain (protein)
chain: KQKLERRRKRNRDAARRRRRKQTDYVDKLHEACEELQRANEHLRKEIRDLRTECTSLRVQLACH
Tm (homo-association) (Q9DGW5): for MEQ was 35.2 °C
